Experimental data from ChEMBL document CHEMBL1799951, “FimH antagonists for the oral treatment of urinary tract infections: from design and synthesis to in vitro and in vivo evaluation” (J Med Chem, 2010).
Values after ≈ are worked out from the molar mass of the structure shown. One block for each molecule: values may come before it. Active and inactive are the calls of the source. The rule behind the calls is not given here.

Experiments:
[1] = Cmax in plasma of urinary tract infection C3H/HeN mouse model at 50 mg/kg, iv administered as single dose measured after 6 hrs by LC-MS analysis; type: ADME, organism-based; set-up: dose 50 mg/kg, route intravenous
Method in brief: (§1)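 Female C3H/HeN mice (19-25 g) dosed once iv at 50 mg/kg in 100 μL PBS via tail vein. Blood and urine (10 μL) sampled at 6 min, 30 min, 1, 2, 4, 6, 8 and 24 h. Proteins precipitated with methanol, centrifuged, and supernatant quantified by LC-MS.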

[2] = Permeability of the compound assessed as membrane retention by PAMPA method; type: ADME
Method in brief: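 PAMPA with GIT-0 lipid, donor analyte 50 μM at pH 5.0, 6.2 and 7.4 in quadruplicate, 16 h undisturbed incubation. Donor and acceptor quantified by UV and LC-MS.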

[3] = AUC (0 to 24 hrs) in plasma of urinary tract infection C3H/HeN mouse model at 50 mg/kg, iv administered as single dose measured after 6 hrs by LC-MS analysis; type: ADME, organism-based; set-up: time < 24 hr, dose 50 mg/kg, route intravenous; method in brief: as §1
Escherichia coli [4] = assay: Antibacterial activity against Escherichia coli […] infected in urinary tract infection C3H/HeN mouse model assessed as log reduction in bacterial CFU in urine of mouse at 50 mg/kg, po administered as single dose 1 hr before infection and measured after 3 hrs post infection; type: functional; conditions: route intravenous, in the assay text read “iv administered” for “po administered”
[5] = Lipophilicity, log D at pH 7.4 by miniatured shake flask method; type: physicochemical; conditions: buffer
Method in brief: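 Octanol-saturated 0.1 M phosphate pH 7.4 containing analyte at 1 μM, overlaid with octanol at two volume ratios, three wells each. Shaken 2 h at 25 °C, then centrifuged; aqueous phase measured by LC-MS. log D computed from depletion. Accepted when the ratio means agree within 0.1.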

[6] = Plasma protein binding […] by LC-MS analysis; type: ADME, cell-free; conditions: read-out: PPB (converted)
[7] = AUC (0 to 24 hrs) in urine of urinary tract infection C3H/HeN mouse model at 50 mg/kg, iv administered as single dose measured after 6 hrs by LC-MS analysis; type: ADME, organism-based; set-up: time < 24 hr, dose 50 mg/kg, route intravenous; method in brief: as §1
[8] = Cmax in urine of urinary tract infection C3H/HeN mouse model at 50 mg/kg, iv administered as single dose measured after 6 hrs by LC-MS analysis; type: ADME, organism-based; set-up: dose 50 mg/kg, route intravenous; method in brief: as §1
[9] = target: Type 1 fimbrin D-mannose specific adhesin (Escherichia coli K-12) (UniProt P08191); assay: Ratio IC50 for compound to IC50 for n-heptyl R-D-mannopyranoside for His-tagged FimH expressed in Escherichia coli HM125
Method in brief: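 FimH-CRD-Th-6His (10 μg/mL) coated overnight at 4 °C in 20 mM HEPES, 150 mM NaCl, 1 mM CaCl2, pH 7.4, then blocked with 3% BSA. 4-fold compound dilutions in 5% DMSO competed with streptavidin-peroxidase TM-PAA polymer for 3 h at 25 °C. ABTS read at 415 nm, duplicates. IC50 divided by the IC50 of the heptyl mannoside reference run on the same plate.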

[10] = target: Mannose-binding protein C (Homo sapiens) (UniProt P11226); assay: Binding affinity to MBP at 1 mM
Method in brief: (§2)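 FimH-CRD (10 μg/mL), DC-SIGN-CRD-Fc (2.5 μg/mL) or MBP (10 μg/mL) coated overnight at 4 °C in 20 mM HEPES pH 7.4, 150 mM NaCl, 10 mM CaCl2. Competition against streptavidin-peroxidase TM-PAA polymer as in the FimH ELISA, test compounds at 1 mM. D-mannose at 50 mM as positive control.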

Escherichia coli [11] = assay: Antibacterial activity against Escherichia coli […] infected in urinary tract infection C3H/HeN mouse model assessed as log reduction in bacterial count in kidney of mouse at 50 mg/kg, iv administered as single dose 1 hr before infection and measured after 3 hrs post infection; type: functional, organism-based; set-up: dose 50 mg/kg
Method in brief: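 Female C3H/HeN mice given antagonist iv (100 μL PBS, tail vein) or po as suspension, then infected. Infection: isoflurane anaesthesia, bladder emptied, 50 μL UTI89 at about 10^9-10^10 CFU/mL via transurethral catheter. Six mice per group, killed 3 h post-inoculation. Kidneys plated on EMB agar. Reduction taken against the 3 h untreated control mean; Mann-Whitney test.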

[12] = Stability of the compound in simulated intestinal fluid assessed as compound remaining after 2 hrs by LC-MS analysis; type: physicochemical; conditions: read-out: Stability
Method in brief: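 Simulated intestinal fluid (phosphate, NaOH, pancreatin, pH 6) at 37 °C, compound at 10 μM, 500 rpm. Samples at 0-120 min MeCN-quenched; LC-MS as % remaining versus initial.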

[13] = Plasma protein binding in human by miniatured equilibrium dialysis method; type: ADME, cell-free; conditions: read-out: PPB (converted)
Method in brief: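 Human plasma adjusted to pH 7.5 with analyte at 10 μM, dialysed against 0.1 M phosphate pH 7.5 (MWCO 12-14 K) for 5 h at 37 °C in triplicate. Compartments MeCN-precipitated and measured by LC-MS; fb = 1 − cbuffer/cplasma.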

[14] = Stability of the compound in simulated gastrointestinal fluid assessed as compound remaining after 2 hrs by LC-MS analysis; type: physicochemical; conditions: read-out: Stability
[15] = Thermodynamic solubility of the compound at pH 6.5 after 24 hrs by LC-MS analysis; type: physicochemical; conditions: buffer, read-out: Therm_solubility
Method in brief: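 1 mg solid in 250 μL 50 mM phosphate pH 6.5, sonicated 15 min, shaken 2 h at 25 °C, left 24 h. pH measured, then filtered and diluted; concentration determined by LC-MS.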

[16] = target: T1, CD209 antigen (Homo sapiens) (UniProt Q9NNX6); assay: Binding affinity to Fc-IgG-tagged DC-SIGN carbohydrate recognizing domain at 1 mM; method in brief: as §2
T1 sequence (whole entry): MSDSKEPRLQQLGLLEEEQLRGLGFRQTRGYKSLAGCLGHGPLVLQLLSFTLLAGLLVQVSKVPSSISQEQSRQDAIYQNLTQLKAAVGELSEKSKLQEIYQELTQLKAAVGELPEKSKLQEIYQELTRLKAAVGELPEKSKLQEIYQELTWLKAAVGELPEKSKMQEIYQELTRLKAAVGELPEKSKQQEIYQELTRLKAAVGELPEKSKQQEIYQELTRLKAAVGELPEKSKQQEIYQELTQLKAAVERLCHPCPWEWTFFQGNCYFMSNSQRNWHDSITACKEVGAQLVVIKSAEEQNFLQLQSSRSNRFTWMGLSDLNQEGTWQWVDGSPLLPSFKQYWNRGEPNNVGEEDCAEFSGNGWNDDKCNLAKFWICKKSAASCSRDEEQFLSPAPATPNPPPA

Escherichia coli [17] = assay: Antibacterial activity against Escherichia coli […] infected in urinary tract infection C3H/HeN mouse model assessed as reduction in bacterial count in kidney of mouse at 50 mg/kg, iv administered as single dose 1 hr before infection and measured after 3 hrs post infection
[18] = Apparent permeability across human Caco2 cells after 120 mins by HPLC analysis; type: ADME, cell-based; conditions: Caco-2
Method in brief: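 Caco-2 cells at passage 60-65 seeded on Transwells and used on days 19-21 in DMEM without pyruvate/phenol red. Only monolayers with TEER >300 Ωcm2 before and after were kept. Apical dosing from 10 mM stock, shaken at 250 rpm. Basolateral samples at 5-120 min by HPLC; Papp = (dQ/dt)/(A·c0). Triplicates.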

[19] = AUC (0 to 24 hrs) in urine of urinary tract infection C3H/HeN mouse model assessed as Sodium3'-Chloro-4'-(alpha-D-mannopyranosyloxy)-biphenyl-4-carboxylate level at 50 mg/kg, po administered as single dose measured after 6 hrs by LC-MS analysis; type: ADME, organism-based; set-up: time < 24 hr, dose 50 mg/kg, route oral; conditions: in vivo
Method in brief: (§3)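 Female C3H/HeN mice (19-25 g) given a single 50 mg/kg oral dose by gavage. Compound dissolved in DMSO, then diluted in 1% Tween-80/PBS to a suspension. Blood and urine (10 μL) sampled at 6 min, 30 min, 1, 2, 4, 6, 8 and 24 h. Proteins precipitated with methanol, then LC-MS; for the prodrug, both ester and carboxylate metabolite measured; n=6.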

[20] = AUC (0 to 24 hrs) in plasma of urinary tract infection C3H/HeN mouse model at 50 mg/kg, po administered as single dose measured after 6 hrs by LC-MS analysis; type: ADME, organism-based; set-up: time < 24 hr, dose 50 mg/kg, route oral; method in brief: as §3
[21] = target: Type 1 fimbrin D-mannose specific adhesin (Escherichia coli K-12, UniProt P08191); assay: Competitive inhibition of His-tagged FimH carbohydrate recognizing domain expressed in Escherichia coli HM125 using ABTS-substrate after 3 hrs by […] assay
Method in brief: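 FimH-CRD-Th-6His from E. coli HM125 coated at 10 μg/mL overnight at 4 °C and blocked with 3% BSA. 4-fold compound dilutions in HEPES buffer pH 7.4 (5% DMSO) plus streptavidin-peroxidase TM-PAA polymer, 3 h at 25 °C. ABTS developed 4 min and read at 415 nm. Duplicates; heptyl mannoside reference on each plate.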

[22] = AUC (0 to 24 hrs) in urine of urinary tract infection C3H/HeN mouse model at 50 mg/kg, po administered as single dose measured after 6 hrs by LC-MS analysis; type: ADME, organism-based; set-up: time < 24 hr, dose 50 mg/kg, route oral
Method in brief: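 Female C3H/HeN mice (19-25 g) gavaged once at 50 mg/kg. Compound dissolved in DMSO and diluted in 1% Tween-80/PBS as a suspension, or given in 200 μL PBS. Blood and urine sampled at 6 min to 24 h, methanol-precipitated, and analysed by LC-MS. For the prodrug, both parent and carboxylate metabolite were measured.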

Liver [23] = assay: Metabolic stability of the compound in mouse liver microsomes assessed as degradation by carboxylesterase at 2 uM by LC-MS analysis in presence of CES inhibitor BNPP; type: ADME, Microsome
Method in brief: (§4)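 Pooled male mouse liver microsomes (0.25 mg/mL) with 2 μM compound in 0.1 M TRIS pH 7.4 and 2 mM MgCl2 at 37 °C. Samples at 0, 1, 3, 6 and 15 min quenched in cold MeCN; LC-MS as % remaining. The inhibitor arm used microsomes pre-incubated 5 min with 1 mM BNPP.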

Liver [24] = assay: Metabolic stability of the compound in mouse liver microsomes assessed as degradation by carboxylesterase at 2 uM by LC-MS analysis; type: ADME, Microsome; method in brief: as §4
Plasma = assay: AUC (0 to 24 hrs) in plasma of urinary tract infection C3H/HeN mouse model assessed as Sodium3'-Chloro-4'-(alpha-D-mannopyranosyloxy)-biphenyl-4-carboxylate level at 50 mg/kg, po administered as single dose measured after 6 hrs by LC-MS analysis; type: ADME, organism-based; set-up: time < 24 hr, dose 50 mg/kg, route oral; conditions: in vivo; method in brief: as §3

Sequence of Type 1 fimbrin D-mannose specific adhesin (Escherichia coli K-12) (P08191 whole entry): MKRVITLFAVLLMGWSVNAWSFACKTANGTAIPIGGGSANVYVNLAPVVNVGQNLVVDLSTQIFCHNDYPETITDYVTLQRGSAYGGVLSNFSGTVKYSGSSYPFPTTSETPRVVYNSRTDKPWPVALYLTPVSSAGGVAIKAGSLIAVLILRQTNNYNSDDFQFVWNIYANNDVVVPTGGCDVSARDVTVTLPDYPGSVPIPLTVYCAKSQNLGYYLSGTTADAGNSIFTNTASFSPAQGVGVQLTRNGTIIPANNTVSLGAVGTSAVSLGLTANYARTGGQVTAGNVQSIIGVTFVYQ
Sequence of Mannose-binding protein C (Homo sapiens) (P11226 whole entry): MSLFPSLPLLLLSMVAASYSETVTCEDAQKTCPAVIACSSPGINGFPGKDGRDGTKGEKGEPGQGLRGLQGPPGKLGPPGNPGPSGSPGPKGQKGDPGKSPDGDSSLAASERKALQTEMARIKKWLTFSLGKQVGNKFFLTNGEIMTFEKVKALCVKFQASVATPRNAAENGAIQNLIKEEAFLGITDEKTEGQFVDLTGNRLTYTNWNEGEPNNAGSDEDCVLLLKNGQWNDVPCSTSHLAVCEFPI
Sequence of Type 1 fimbrin D-mannose specific adhesin (P08191 whole entry, the tested form may be a part): as the sequence (P08191 whole entry) above

Cmax [1]: 35 µg/mL
permeability [2]: 21%
AUC(0-t) at 24 h [3]: 34.3 µg·h/mL
logD [5]: 1.65
fraction unbound [6]: 0.19
AUC(0-t) at 24 h [7]: 2470 µg·h/mL
Cmax [8]: 951 µg/mL
Ratio IC50 [9]: 1
Activity [10]: inactive
remaining at 2 h [12]: 80%
fraction unbound [13]: 0.19
remaining at 2 h [14]: 80%
solubility thermodynamic at 24 h [15]: > 3000 µg/mL
Activity [16]: inactive
SMILES: CCCCCCCO[C@H]1O[C@H](CO)[C@@H](O)[C@H](O)[C@@H]1O
FC (Escherichia coli [4]): 1.5
Activity (Escherichia coli [11]): Active
Activity (Escherichia coli [17]): Active

Papp at 2 h [18]: 2.05 ×10⁻⁶ cm/s
AUC [19]: 21.69 µg·h/mL
permeability [2]: 41%
logD [5]: 2.32
AUC(0-t) at 24 h [20]: 1.02 µg·h/mL
Ratio IC50 [9]: 0.06
IC50 [21]: 4.8 nM
remaining at 2 h [12]: 80%
fraction unbound [13]: 0.06
remaining at 2 h [14]: 80%
AUC(0-t) at 24 h [22]: 1.89 µg·h/mL
solubility thermodynamic at 24 h [15]: 11.9 µg/mL (≈ 28 µM)
Stability (Liver [23]): Stable
Stability (Liver [24]): Unstable
AUC (Plasma): 2.1 µg·h/mL
SMILES: COC(=O)c1ccc(-c2ccc(O[C@H]3O[C@H](CO)[C@@H](O)[C@H](O)[C@@H]3O)c(Cl)c2)cc1
